Measurements as given in ChEMBL document CHEMBL5724801, “EUbOPEN Chemogenomics Library - Multiplex” (2024).
Several values for one entry are separate records, joined by “and”; a condition that tells them apart may be missing. Equal values may be shown once.

System: Fibroblast
Assay: Multiplex assay against human fibroblast
Type: toxicity, cell-based
Method in brief: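 Live cells were stained at seeding with Hoechst33342, BioTracker Green Microtubule Cytoskeleton Dye, MitoTracker Red and Annexin V Alexa Fluor 680. Following compound addition, they were imaged on a CQ1 microscope at 37°C and 5% CO2 and gated by CellPathfinder machine learning into Hoechst high-intensity objects or normal cells, with normal cells split into healthy, pyknosed or fragmented nuclei and pyknosed cells into mitotic or apoptotic. Tubulin, mitochondrial-mass and membrane-permeability phenotypes are per cents of healthy-nucleus cells.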

[1] = 12 h, 1 µM, compound concentration 1 uM
[2] = 12 h, 10 µM, compound concentration 10 uM
[3] = 24 h, 1 µM, compound concentration 1 uM
[4] = 24 h, 10 µM, compound concentration 10 uM
[5] = 48 h, 1 µM, compound concentration 1 uM
[6] = 48 h, 10 µM, compound concentration 10 uM

CC[C@@H](C)Nc1nc(C)nc2c(-c3ccc(OC)nc3C)c(C)nn12 [PEXACERFONT]
Population Apoptotic (%) [1]: 40% and 25%
Population Fragmented Nuclei (%) [1]: 12% and 32%
Population Healthy Nuclei (%) [1]: 66% and 44%
Population Hoechst High Intensity Objects (%) [1]: 1% and 2%
Population Mitochondria Different-Phenotype (%) [1]: 4%
Population Mitotic Cells (%) [1]: 60% and 75%
Population Normal (%) [1]: 98% and 97%
Population Pyknosed Nuclei (%) [1]: 20% and 24%
Population Tubulin-Different-Phenotype (%) [1]: 35% and 65%
Total Cell Count [1]: 147 and 103
Population Apoptotic (%) [2]: 43% and 38%
Population Fragmented Nuclei (%) [2]: 15% and 21%
Population Healthy Nuclei (%) [2]: 55% and 40%
Population Hoechst High Intensity Objects (%) [2]: 2% and 8%
Population Membrane Permeable-Phenotype (%) [2]: 0% and 7%
Population Mitochondria Different-Phenotype (%) [2]: 19% and 9%
Population Mitotic Cells (%) [2]: 56% and 61%
Population Normal (%) [2]: 97% and 91%
Population Pyknosed Nuclei (%) [2]: 29% and 38%
Population Tubulin-Different-Phenotype (%) [2]: 62% and 68%
Total Cell Count [2]: 143 and 147
Population Apoptotic (%) [3]: 52% and 47%
Population Fragmented Nuclei (%) [3]: 16% and 35%
Population Healthy Nuclei (%) [3]: 70% and 42%
Population Hoechst High Intensity Objects (%) [3]: 1% and 3%
Population Membrane Permeable-Phenotype (%) [3]: 0% and 20%
Population Mitochondria Different-Phenotype (%) [3]: 3% and 2%
Population Mitotic Cells (%) [3]: 47% and 52%
Population Normal (%) [3]: 98% and 96%
Population Pyknosed Nuclei (%) [3]: 13% and 22%
Population Tubulin-Different-Phenotype (%) [3]: 38% and 61%
Total Cell Count [3]: 157 and 108
Population Apoptotic (%) [4]: 37% and 38%
Population Fragmented Nuclei (%) [4]: 16% and 18%
Population Healthy Nuclei (%) [4]: 56% and 47%
Population Hoechst High Intensity Objects (%) [4]: 1% and 7%
Population Mitochondria Different-Phenotype (%) [4]: 10% and 6%
Population Mitotic Cells (%) [4]: 62% and 61%
Population Normal (%) [4]: 98% and 92%
Population Pyknosed Nuclei (%) [4]: 27% and 33%
Population Tubulin-Different-Phenotype (%) [4]: 68% and 76%
Total Cell Count [4]: 139 and 143
Population Apoptotic (%) [5]: 54% and 25%
Population Fragmented Nuclei (%) [5]: 15% and 40%
Population Healthy Nuclei (%) [5]: 69% and 45%
Population Hoechst High Intensity Objects (%) [5]: 8% and 1%
Population Mitochondria Different-Phenotype (%) [5]: 0% and 4%
Population Mitotic Cells (%) [5]: 45% and 75%
Population Normal (%) [5]: 91% and 98%
Population Pyknosed Nuclei (%) [5]: 15% and 14%
Population Tubulin-Different-Phenotype (%) [5]: 30% and 52%
Total Cell Count [5]: 160 and 113
Population Apoptotic (%) [6]: 87% and 52%
Population Fragmented Nuclei (%) [6]: 23% and 32%
Population Healthy Nuclei (%) [6]: 53% and 50%
Population Hoechst High Intensity Objects (%) [6]: 3% and 4%
Population Membrane Permeable-Phenotype (%) [6]: 0% and 12%
Population Mitochondria Different-Phenotype (%) [6]: 14% and 9%
Population Normal (%) [6]: 96% and 95%
Population Pyknosed Nuclei (%) [6]: 22% and 16%
Population Tubulin-Different-Phenotype (%) [6]: 62% and 76%
Total Cell Count [6]: 144 and 134

C[C@H](NC(=O)CNC(=O)c1cccc(Cl)c1)c1ccccc1
Population Apoptotic (%) [1]: 50% and 44%
Population Fragmented Nuclei (%) [1]: 18% and 28%
Population Healthy Nuclei (%) [1]: 71% and 53%
Population Hoechst High Intensity Objects (%) [1]: 0% and 3%
Population Membrane Permeable-Phenotype (%) [1]: 0% and 6%
Population Mitochondria Different-Phenotype (%) [1]: 4% and 2%
Population Mitotic Cells (%) [1]: 50% and 56%
Population Normal (%) [1]: 100% and 96%
Population Pyknosed Nuclei (%) [1]: 10% and 18%
Population Tubulin-Different-Phenotype (%) [1]: 17% and 41%
Total Cell Count [1]: 94 and 140
Population Apoptotic (%) [2]: 48% and 43%
Population Fragmented Nuclei (%) [2]: 15% and 31%
Population Healthy Nuclei (%) [2]: 58% and 43%
Population Hoechst High Intensity Objects (%) [2]: 2% and 1%
Population Membrane Permeable-Phenotype (%) [2]: 0% and 13%
Population Mitochondria Different-Phenotype (%) [2]: 8% and 3%
Population Mitotic Cells (%) [2]: 51% and 56%
Population Normal (%) [2]: 97% and 98%
Population Pyknosed Nuclei (%) [2]: 26% and 24%
Population Tubulin-Different-Phenotype (%) [2]: 35% and 54%
Total Cell Count [2]: 106 and 124
Population Apoptotic (%) [3]: 43% and 33%
Population Fragmented Nuclei (%) [3]: 17% and 30%
Population Healthy Nuclei (%) [3]: 65% and 50%
Population Hoechst High Intensity Objects (%) [3]: 1% and 3%
Population Membrane Permeable-Phenotype (%) [3]: 1% and 8%
Population Mitochondria Different-Phenotype (%) [3]: 3% and 4%
Population Mitotic Cells (%) [3]: 56% and 66%
Population Normal (%) [3]: 98% and 96%
Population Pyknosed Nuclei (%) [3]: 17% and 19%
Population Tubulin-Different-Phenotype (%) [3]: 25% and 42%
Total Cell Count [3]: 93 and 145
Population Apoptotic (%) [4]: 52% and 56%
Population Fragmented Nuclei (%) [4]: 14% and 33%
Population Healthy Nuclei (%) [4]: 61% and 45%
Population Hoechst High Intensity Objects (%) [4]: 2% and 5%
Population Membrane Permeable-Phenotype (%) [4]: 1% and 5%
Population Mitochondria Different-Phenotype (%) [4]: 3% and 7%
Population Mitotic Cells (%) [4]: 48% and 43%
Population Normal (%) [4]: 97% and 94%
Population Pyknosed Nuclei (%) [4]: 24% and 20%
Population Tubulin-Different-Phenotype (%) [4]: 45% and 64%
Total Cell Count [4]: 107 and 118
Population Apoptotic (%) [5]: 33% and 40%
Population Fragmented Nuclei (%) [5]: 20% and 29%
Population Healthy Nuclei (%) [5]: 67% and 52%
Population Hoechst High Intensity Objects (%) [5]: 1% and 3%
Population Membrane Permeable-Phenotype (%) [5]: 0% and 4%
Population Mitochondria Different-Phenotype (%) [5]: 0% and 2%
Population Mitotic Cells (%) [5]: 66% and 60%
Population Normal (%) [5]: 98% and 96%
Population Pyknosed Nuclei (%) [5]: 12% and 17%
Population Tubulin-Different-Phenotype (%) [5]: 26% and 44%
Total Cell Count [5]: 95 and 147
Population Apoptotic (%) [6]: 68% and 69%
Population Fragmented Nuclei (%) [6]: 15% and 38%
Population Healthy Nuclei (%) [6]: 56% and 50%
Population Hoechst High Intensity Objects (%) [6]: 7% and 4%
Population Membrane Permeable-Phenotype (%) [6]: 1% and 6%
Population Mitochondria Different-Phenotype (%) [6]: 15% and 5%
Population Mitotic Cells (%) [6]: 31% and 30%
Population Normal (%) [6]: 92% and 95%
Population Pyknosed Nuclei (%) [6]: 27% and 11%
Population Tubulin-Different-Phenotype (%) [6]: 50% and 67%
Total Cell Count [6]: 112 and 121

Cc1cc(C(C#N)c2ccc(Cl)cc2)c(Cl)cc1NC(=O)c1cc(I)cc(I)c1O (stereo unspecified) [CLOSANTEL]
Population Fragmented Nuclei (%) [1]: 11% and 4.88%
Population Healthy Nuclei (%) [1]: 69% and 80%
Population Hoechst High Intensity Objects (%) [1]: 0%
Population Membrane Permeable-Phenotype (%) [1]: 3.62% and 2.44%
Population Mitochondria Different-Phenotype (%) [1]: 10.14% and 4.88%
Population Mitotic Cells (%) [1]: 97.5% and 87.1%
Population Normal (%) [1]: 100%
Population Pyknosed Nuclei (%) [1]: 20% and 15.12%
Population Tubulin-Different-Phenotype (%) [1]: 11.59%
Total Cell Count [1]: 200 and 205
Population Fragmented Nuclei (%) [2]: 14.05% and 6.49%
Population Healthy Nuclei (%) [2]: 60.33% and 78.38%
Population Hoechst High Intensity Objects (%) [2]: 0%
Population Membrane Permeable-Phenotype (%) [2]: 3.42% and 2.76%
Population Mitochondria Different-Phenotype (%) [2]: 8.22% and 6.21%
Population Mitotic Cells (%) [2]: 95.16% and 78.57%
Population Normal (%) [2]: 100%
Population Pyknosed Nuclei (%) [2]: 25.62% and 15.14%
Population Tubulin-Different-Phenotype (%) [2]: 12.33% and 14.48%
Total Cell Count [2]: 242 and 185
Population Apoptotic (%) [3]: 11.76% and 28.57%
Population Fragmented Nuclei (%) [3]: 7.66% and 4.52%
Population Healthy Nuclei (%) [3]: 77.03% and 88.44%
Population Hoechst High Intensity Objects (%) [3]: 0%
Population Membrane Permeable-Phenotype (%) [3]: 1.17% and 0.57%
Population Mitochondria Different-Phenotype (%) [3]: 7.6% and 4.55%
Population Mitotic Cells (%) [3]: 88.24% and 71.43%
Population Normal (%) [3]: 100%
Population Pyknosed Nuclei (%) [3]: 15.32% and 7.04%
Population Tubulin-Different-Phenotype (%) [3]: 12.28% and 13.07%
Total Cell Count [3]: 222 and 199
Population Apoptotic (%) [4]: 10.53% and 22.73%
Population Fragmented Nuclei (%) [4]: 9.54% and 3.72%
Population Healthy Nuclei (%) [4]: 74.69% and 84.57%
Population Hoechst High Intensity Objects (%) [4]: 0%
Population Membrane Permeable-Phenotype (%) [4]: 2.22% and 2.52%
Population Mitochondria Different-Phenotype (%) [4]: 3.89% and 5.03%
Population Mitotic Cells (%) [4]: 89.47% and 77.27%
Population Normal (%) [4]: 100%
Population Pyknosed Nuclei (%) [4]: 15.77% and 11.7%
Population Tubulin-Different-Phenotype (%) [4]: 12.78% and 13.84%
Total Cell Count [4]: 241 and 188
Population Apoptotic (%) [5]: 35.29% and 17.65%
Population Fragmented Nuclei (%) [5]: 10.13% and 6.91%
Population Healthy Nuclei (%) [5]: 82.38% and 85.25%
Population Hoechst High Intensity Objects (%) [5]: 0%
Population Membrane Permeable-Phenotype (%) [5]: 1.07% and 1.62%
Population Mitotic Cells (%) [5]: 64.71% and 82.35%
Population Normal (%) [5]: 100%
Population Pyknosed Nuclei (%) [5]: 7.49% and 7.83%
Population Tubulin-Different-Phenotype (%) [5]: 8.02% and 14.05%
Total Cell Count [5]: 227 and 217
Population Apoptotic (%) [6]: 33.33% and 66.67%
Population Fragmented Nuclei (%) [6]: 6.69% and 4.66%
Population Healthy Nuclei (%) [6]: 88.85% and 92.23%
Population Hoechst High Intensity Objects (%) [6]: 0%
Population Membrane Permeable-Phenotype (%) [6]: 0.84% and 3.93%
Population Mitochondria Different-Phenotype (%) [6]: 12.13% and 3.93%
Population Mitotic Cells (%) [6]: 66.67% and 33.33%
Population Normal (%) [6]: 100%
Population Pyknosed Nuclei (%) [6]: 4.46% and 3.11%
Population Tubulin-Different-Phenotype (%) [6]: 5.02% and 12.36%
Total Cell Count [6]: 269 and 193
